Calls of active or inactive are those of the source. No cut-off for these calls is given here.
Columns and labels:
[1] = biological target: T1, Tyrosine-protein phosphatase non-receptor type 2 (Homo sapiens, UniProt P17706); assay: Inhibition of TC-PTP after 10 mins
T1 sequence (P17706 whole entry): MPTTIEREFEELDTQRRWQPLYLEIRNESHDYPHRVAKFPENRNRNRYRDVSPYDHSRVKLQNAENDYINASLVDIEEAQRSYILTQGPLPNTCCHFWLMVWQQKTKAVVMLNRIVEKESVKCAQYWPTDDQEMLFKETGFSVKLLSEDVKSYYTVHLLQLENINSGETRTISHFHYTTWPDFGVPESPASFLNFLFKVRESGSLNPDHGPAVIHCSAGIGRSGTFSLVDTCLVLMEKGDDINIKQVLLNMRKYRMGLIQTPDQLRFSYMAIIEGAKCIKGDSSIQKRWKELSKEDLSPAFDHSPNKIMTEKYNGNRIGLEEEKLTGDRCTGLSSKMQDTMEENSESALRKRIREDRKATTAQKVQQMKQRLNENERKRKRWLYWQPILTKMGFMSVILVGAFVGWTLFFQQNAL
Summary of the method: (§1)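 Enzymes were preincubated 10 min with inhibitor in DMSO, then pNPP was added to start the reaction. Final mix: 2 mM pNPP, 50 mM Hepes, 5 mM EDTA, pH 7, plus 10% enzyme dilution buffer (Hepes, EDTA, 1 mM DTT, BSA). Enzyme levels were native PTP1B 40 nM, SHP-1cat 5 µg/mL, LAR-D1 and TC-PTP 33 U/mL, YOP 50 U/mL and YPTP-1 15 nM. IC50 came from an inhibitor concentration range, as means ± SD of 2–3 experiments.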

[2] = biological target: Tyrosine-protein phosphatase non-receptor type 6 (Homo sapiens, UniProt P29350); assay: Inhibition of SHP-1 catalytic domain after 10 mins; summary of the method: as §1
Sequence of Tyrosine-protein phosphatase non-receptor type 6 (P29350 whole entry, the tested form may be a part): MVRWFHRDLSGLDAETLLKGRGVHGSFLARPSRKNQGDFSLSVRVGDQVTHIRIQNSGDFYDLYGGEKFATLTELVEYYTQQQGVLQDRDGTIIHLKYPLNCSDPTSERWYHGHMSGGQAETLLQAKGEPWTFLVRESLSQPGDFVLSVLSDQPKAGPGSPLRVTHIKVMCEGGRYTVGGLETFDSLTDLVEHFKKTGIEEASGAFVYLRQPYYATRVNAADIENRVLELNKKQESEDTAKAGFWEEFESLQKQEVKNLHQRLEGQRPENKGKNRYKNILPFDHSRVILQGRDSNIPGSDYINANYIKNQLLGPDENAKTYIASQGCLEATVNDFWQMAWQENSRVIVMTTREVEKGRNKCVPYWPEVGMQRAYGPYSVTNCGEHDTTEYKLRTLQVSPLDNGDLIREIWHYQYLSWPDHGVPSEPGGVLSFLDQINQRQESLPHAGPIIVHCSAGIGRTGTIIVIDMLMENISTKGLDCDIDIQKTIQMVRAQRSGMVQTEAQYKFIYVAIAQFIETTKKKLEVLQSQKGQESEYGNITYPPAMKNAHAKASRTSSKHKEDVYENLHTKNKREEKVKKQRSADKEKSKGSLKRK

[3] = biological target: T2, Tyrosine-protein phosphatase 1 (Saccharomyces cerevisiae S288c, UniProt P25044); assay: Inhibition of yeast PTP1 after 10 mins; summary of the method: as §1
T2 sequence (P25044 whole entry): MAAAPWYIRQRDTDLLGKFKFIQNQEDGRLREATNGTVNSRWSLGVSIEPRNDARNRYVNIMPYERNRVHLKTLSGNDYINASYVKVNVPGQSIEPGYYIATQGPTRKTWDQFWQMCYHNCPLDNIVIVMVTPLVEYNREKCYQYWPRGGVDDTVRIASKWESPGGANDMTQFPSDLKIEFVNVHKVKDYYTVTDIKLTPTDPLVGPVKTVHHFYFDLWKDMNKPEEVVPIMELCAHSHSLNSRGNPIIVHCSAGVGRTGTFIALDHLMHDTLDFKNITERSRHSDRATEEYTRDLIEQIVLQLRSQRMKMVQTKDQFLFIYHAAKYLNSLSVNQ

[4] = Inhibition of YOP after 10 mins; summary of the method: as §1
Homo sapiens = species on record: Homo sapiens; assay: Selectivity for PTP1B over TC-PTP
[5] = Inhibition of LAR-D1 after 10 mins; set-up: species or system Homo sapiens; summary of the method: as §1
[6] = biological target: T3, Tyrosine-protein phosphatase non-receptor type 1 (Homo sapiens, UniProt P18031); assay: Inhibition of PTP1B after 10 mins
T3 sequence (P18031 whole entry): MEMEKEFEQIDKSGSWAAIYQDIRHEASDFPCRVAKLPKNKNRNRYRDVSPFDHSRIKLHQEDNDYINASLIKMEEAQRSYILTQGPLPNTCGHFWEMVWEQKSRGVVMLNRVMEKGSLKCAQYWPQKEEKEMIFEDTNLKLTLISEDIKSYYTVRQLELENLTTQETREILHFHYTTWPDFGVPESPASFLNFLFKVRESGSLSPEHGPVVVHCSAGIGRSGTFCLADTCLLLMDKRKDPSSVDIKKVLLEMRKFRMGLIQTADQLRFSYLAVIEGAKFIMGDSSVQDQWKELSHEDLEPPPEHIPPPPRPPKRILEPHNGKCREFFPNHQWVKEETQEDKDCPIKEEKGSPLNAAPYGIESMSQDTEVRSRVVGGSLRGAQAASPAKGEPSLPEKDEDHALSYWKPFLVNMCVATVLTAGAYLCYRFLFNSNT

Mus musculus = species on record: Mus musculus; assay: Antihyperglycemic activity in high fat diet induced C57BL/6JCr Slc mouse assessed as reduction in blood glucose level relative to control; format: functional, organism-based
Summary of the method: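 Male C57BL/6J Cr Slc mice, 5 wk old and acclimatized 1 wk, were fed high-fat diet for 8 wk. They were then split into two groups of 7 and fed HFD or HFD plus drug for 4 wk; a lean LFD group served as control. After a 6 h fast, mice received glucose 1 g/kg ip. Tail-blood glucose was read at baseline and at 20, 40, 60, 90 and 120 min.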

IC50 [1] | IC50 [2] | IC50 [3] | IC50 [4] | Selectivity ratio (Homo sapiens) | IC50 [5] | IC50 [6] | Ki [1] | Ki [6] | SMILES | Activity (Mus musculus)
96 µM | 25 µM | 17 µM | 34 µM | 5 | > 200 µM | 13 µM |  |  | O=C(O)COc1c(O)cc(-c2ccc(C(F)(F)F)cc2)cc1OCc1ccccc1 | 
120 µM | 38 µM | 52 µM | 33 µM | 5 | > 200 µM | 2.2 µM |  |  | O=C(O)COc1c(O)cc(-c2cccc(C(F)(F)F)c2)cc1OCc1ccccc1 | 
 |  |  |  |  |  | > 1000 µM |  |  | O=C(O)COc1c(O)cc(-c2ccccc2)cc1O | 
 |  |  |  |  |  | > 1000 µM |  |  | O=C(O)COc1c(O)cccc1OCc1ccccc1 | 
22 µM | 4 µM | 9 µM | 6 µM | 7 | 116 µM | 2 µM | 8.2 µM | 1.1 µM | O=C(O)COc1c(O)cc(-c2cc(C(F)(F)F)cc(C(F)(F)F)c2)cc1OCc1ccc(C(F)(F)F)cc1 | Active
37 µM | 9 µM | 20 µM | 15 µM | 5 | > 200 µM | 5.7 µM |  |  | O=C(O)COc1c(O)cc(-c2cc(C(F)(F)F)cc(C(F)(F)F)c2)cc1OCc1ccccc1 | 
 |  |  |  |  |  | 17 µM |  |  | O=C(O)COc1c(O)cc(-c2ccccc2)cc1OCc1ccc(C(F)(F)F)cc1 | 
 |  |  |  |  |  | 93 µM |  |  | O=C(O)COc1c(O)cc(-c2ccccc2)cc1OCc1ccccc1 | 
 |  |  |  |  |  | 300 µM |  |  | O=C(O)COc1c(O)cc(Br)cc1OCc1ccccc1 | 
44 µM | 12 µM | 23 µM | 13 µM | 5 | > 200 µM | 5.4 µM |  |  | O=C(O)COc1c(O)cc(-c2ccc(C(F)(F)F)cc2)cc1OCc1ccc(C(F)(F)F)cc1 | 
 |  |  |  |  |  | 73 µM |  |  | O=C(O)COc1c(O)cc(Br)cc1OCc1ccc(C(F)(F)F)cc1 | 
 |  |  |  |  |  | > 1000 µM |  |  | O=C(O)COc1c(O)cccc1OCc1ccc(C(F)(F)F)cc1 | 
 |  |  |  |  |  | 40 µM |  |  | COc1cc(COc2cc(-c3ccccc3)cc(O)c2OCC(=O)O)cc(OC)c1 | 
65 µM | 13 µM | 17 µM | 21 µM | 5 | > 200 µM | 5 µM |  |  | O=C(O)COc1c(O)cc(-c2cccc(C(F)(F)F)c2)cc1OCc1ccc(C(F)(F)F)cc1 | 

Source: ChEMBL document CHEMBL1137434, “2-O-carboxymethylpyrogallol derivatives as PTP1B inhibitors with antihyperglycemic activity” (Bioorg Med Chem Lett, 2007)
